Activity calls are given as the source filed them. No cut-off for these calls is given here.
Columns and labels:
MDA-MB-231 [1] = experiment: Growth inhibition of human MDA-MB-231 cells after 96 hrs by sulforhodamine B assay; type: functional, cell-based; details: MDA-MB-231, 96 h
How it was run: (§1)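 SRB assay with 96 h exposure to a range of concentrations and a DMSO control. Cells were TCA-fixed, SRB-stained and read at 530 nm to give IC50. Cells were kept at 37 °C, 5% CO₂. All other lines were grown in RPMI1640 with 10% FBS, pyruvate, HEPES and P/S.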

HT-29 = experiment: Growth inhibition of human HT-29 cells after 96 hrs by sulforhodamine B assay; type: functional, cell-based; details: HT-29, 96 h; how it was run: as §1
A549 = experiment: Growth inhibition of human A549 cells after 96 hrs by sulforhodamine B assay; type: functional, cell-based; details: A549, 96 h; how it was run: as §1
CAKI-1 = experiment: Growth inhibition of human Caki1 cells after 96 hrs by sulforhodamine B assay; type: functional, cell-based; details: CAKI-1, 96 h; how it was run: as §1
HCT-116 [2] = experiment: Growth inhibition of human HCT116 cells after 96 hrs by sulforhodamine B assay; type: functional, cell-based; details: HCT-116, 96 h; how it was run: as §1
U-251 = experiment: Growth inhibition of human U251 cells after 96 hrs by sulforhodamine B assay; type: functional, cell-based; details: U-251, 96 h; how it was run: as §1
PANC-1 = experiment: Growth inhibition of human PANC1 cells after 96 hrs by sulforhodamine B assay; type: functional, cell-based; details: PANC-1, 96 h; how it was run: as §1
MKN-45 = experiment: Growth inhibition of human MKN45 cells after 96 hrs by sulforhodamine B assay; type: functional, cell-based; details: MKN-45, 96 h; how it was run: as §1
OVCAR-3 = experiment: Growth inhibition of human OVCAR-3 cells after 96 hrs by sulforhodamine B assay; type: functional, cell-based; details: OVCAR-3, 96 h; how it was run: as §1
HeLa = experiment: Growth inhibition of human HeLa cells after 96 hrs by sulforhodamine B assay; type: functional, cell-based; how it was run: as §1
SK-MEL-28 = experiment: Growth inhibition of human SK-MEL-28 cells after 96 hrs by sulforhodamine B assay; type: functional, cell-based; details: SK-MEL-28, 96 h; how it was run: as §1
[3] = Growth inhibition of human UMRC2 cells after 96 hrs by sulforhodamine B assay; type: functional, cell-based; details: UMRC2, 96 h; how it was run: as §1
HepG2 = experiment: Growth inhibition of human HepG2 cells after 96 hrs by sulforhodamine B assay; type: functional, cell-based; details: HepG2, 96 h; how it was run: as §1
PC-3 = experiment: Growth inhibition of human PC3 cells after 96 hrs by sulforhodamine B assay; type: functional, cell-based; details: PC-3, 96 h; how it was run: as §1
MDA-MB-231 [4] = experiment: Growth inhibition of human MDA-MB-231 cells at 0.1 uM after 96 hrs by sulforhodamine B assay relative to control; type: functional; details: MDA-MB-231, 96 h
MDA-MB-231 [5] = experiment: Growth inhibition of human MDA-MB-231 cells at 0.2 uM after 96 hrs by sulforhodamine B assay relative to control; type: functional; details: MDA-MB-231, 96 h
MDA-MB-231 [6] = experiment: Growth inhibition of human MDA-MB-231 cells at 3 uM after 96 hrs by sulforhodamine B assay relative to control; type: functional; details: MDA-MB-231, 96 h
How it was run: (§2)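 MDA-MB-231 cells in DMEM with 10% FBS, 10 mM HEPES, P/S and 2 mM L-glutamine at 37 °C, 5% CO2, were treated in 96-well plates for 96 h, either alone or with a 20 nM co-treatment. They were then TCA-fixed, SRB-stained and read at 530 nm. Results are % growth inhibition versus untreated cells, with 0.5% DMSO as vehicle control, from triplicates in at least two experiments.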

MDA-MB-231 [7] = experiment: Growth inhibition of human MDA-MB-231 cells at 5 uM after 96 hrs by sulforhodamine B assay relative to control; type: functional; details: MDA-MB-231, 96 h; how it was run: as §2
MDA-MB-231 [8] = experiment: Induction of apoptosis in human MDA-MB-231 cells assessed as decrease of Bcl-2 protein level at 70 nM after 24 to 72 hrs by Western blotting; type: functional, cell-based
How it was run: (§3)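 MDA-MB-231 cells were exposed to 70 nM for 24, 48 or 72 h alongside untreated controls. After a PBS wash, cells were lysed in 25 mM Tris-HCl pH 7.5, 300 mM NaCl, 1% Triton X-100 with protease inhibitors. Protein was quantified by BCA, run on SDS-PAGE and transferred to nitrocellulose. Blots were probed for p21WAF1, Bcl-2 and Bad, with β-actin as the loading control.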

MDA-MB-231 [9] = experiment: Cell cycle arrest in human MDA-MB-231 cells assessed as accumulation at G2/M phase at 0.02 to 0.2 uM after 3 to 12 hrs using propidium iodide staining; type: functional, cell-based
MDA-MB-231 [10] = experiment: Growth inhibition of human MDA-MB-231 cells at 20 nM after 96 hrs by sulforhodamine B assay relative to control; type: functional; details: MDA-MB-231, 96 h
MDA-MB-231 [11] = experiment: Induction of apoptosis in human MDA-MB-231 cells assessed as PARP fragmentation; type: functional, cell-based
MDA-MB-231 [12] = experiment: Induction of apoptosis in human MDA-MB-231 cells assessed as increase of p21 WAF1 protein level at 70 nM after 24 to 72 hrs by Western blotting; type: functional, cell-based; how it was run: as §3
HCT-15 = experiment: Growth inhibition of human HCT15 cells after 96 hrs by sulforhodamine B assay; type: functional, cell-based; details: HCT-15, 96 h
How it was run: as §1, with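 “CO₂. MDA-MB-231, HCT116, Caki-1, UMRC2 and PANC-1 were grown in DMEM with 10% FBS, HEPES, P/S and glutamine.” for “CO₂.”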

HCT-116 [13] = experiment: Resistant index, ratio of IC50 for human HCT15 cells to IC50 for human HCT116 cells; type: functional
MDA-MB-231 [14] = experiment: Induction of apoptosis in human MDA-MB-231 cells assessed as DNA fragmentation; type: functional, cell-based
MDA-MB-231 [15] = experiment: Growth inhibition of human MDA-MB-231 cells at 10 nM after 96 hrs by sulforhodamine B assay relative to control; type: functional; details: MDA-MB-231, 96 h
MDA-MB-231 [16] = experiment: Growth inhibition of human MDA-MB-231 cells at 5 nM after 96 hrs by sulforhodamine B assay relative to control; type: functional; details: MDA-MB-231, 96 h

## COc1cc(OC)cc(N2CCN(C(=O)Nc3nc4cc(C)ccc4nc3OC)CC2)c1
MDA-MB-231 [1]
  IC50: 32 nM
HT-29
  IC50: 48 nM
A549
  IC50: 55 nM
CAKI-1
  IC50: 29 nM
HCT-116 [2]
  IC50: 47 nM
U-251
  IC50: 31 nM
PANC-1
  IC50: 70 nM
MKN-45
  IC50: 40 nM
OVCAR-3
  IC50: 23 nM
HeLa
  IC50: 51 nM
SK-MEL-28
  IC50: 47 nM
[3]
  IC50: 39 nM
HepG2
  IC50: 45 nM
PC-3
  IC50: 63 nM

## Nc1ccn([C@@H]2O[C@H](CO)[C@@H](O)C2(F)F)c(=O)n1 [GEMCITABINE]
MDA-MB-231 [4]
  inhibition at 0.1 µM: 1%
MDA-MB-231 [5]
  inhibition at 0.2 µM: 17.7%

## COc1cc(OC)cc(N2CCN(C(=O)Nc3nc4c(OC)cccc4nc3OC)CC2)c1
MDA-MB-231 [1]
  IC50: 56 nM
HT-29
  IC50: 74 nM
A549
  IC50: 64 nM
CAKI-1
  IC50: 33 nM
HCT-116 [2]
  IC50: 60 nM
U-251
  IC50: 58 nM
PANC-1
  IC50: 42 nM
MKN-45
  IC50: 52 nM
OVCAR-3
  IC50: 44 nM
HeLa
  IC50: 63 nM
SK-MEL-28
  IC50: 68 nM
[3]
  IC50: 29 nM
HepG2
  IC50: 57 nM
PC-3
  IC50: 57 nM

## COc1cc(OC)cc(N2CCN(C(=O)Nc3nc4cc(Cl)ccc4nc3OC)CC2)c1
MDA-MB-231 [1]
  IC50: 50 nM
HT-29
  IC50: 79 nM
A549
  IC50: 73 nM
CAKI-1
  IC50: 53 nM
HCT-116 [2]
  IC50: 68 nM
U-251
  IC50: 56 nM
PANC-1
  IC50: 98 nM
MKN-45
  IC50: 64 nM
OVCAR-3
  IC50: 42 nM
HeLa
  IC50: 73 nM
SK-MEL-28
  IC50: 110 nM
[3]
  IC50: 65 nM
HepG2
  IC50: 63 nM
PC-3
  IC50: 76 nM

## O=c1[nH]cc(F)c(=O)[nH]1 [FLUOROURACIL]
MDA-MB-231 [6]
  inhibition at 3 µM: 3.3%
MDA-MB-231 [7]
  inhibition at 5 µM: 41.6%

## COc1cc(OC)cc(N2CCN(C(=O)Nc3nc4c(C)cccc4nc3OC)CC2)c1
MDA-MB-231 [1]
  IC50: 60 nM
HT-29
  IC50: 55 nM
A549
  IC50: 56 nM
CAKI-1
  IC50: 32 nM
HCT-116 [2]
  IC50: 50 nM
U-251
  IC50: 54 nM
PANC-1
  IC50: 54 nM
MKN-45
  IC50: 57 nM
OVCAR-3
  IC50: 39 nM
HeLa
  IC50: 62 nM
SK-MEL-28
  IC50: 64 nM
[3]
  IC50: 30 nM
HepG2
  IC50: 63 nM
PC-3
  IC50: 57 nM

## COc1cc(OC)cc(N2CCN(C(=O)Nc3nc4cc(F)ccc4nc3OC)CC2)c1 [SUPINOXIN]
MDA-MB-231 [1]
  IC50: 12 nM
HT-29
  IC50: 21 nM
MDA-MB-231 [8]
  Activity: Active
A549
  IC50: 21 nM
CAKI-1
  IC50: 11 nM
HCT-116 [2]
  IC50: 20 nM
U-251
  IC50: 15 nM
PANC-1
  IC50: 21 nM
MKN-45
  IC50: 20 nM
MDA-MB-231 [9]
  Activity: Active
OVCAR-3
  IC50: 12 nM
MDA-MB-231 [10]
  inhibition at 0.02 µM: 14%
MDA-MB-231 [11]
  Activity: Active
HeLa
  IC50: 21 nM
MDA-MB-231 [12]
  Activity: Active
HCT-15
  IC50: 21 nM
HCT-116 [13]
  Ratio IC50: 0.72
SK-MEL-28
  IC50: 20 nM
[3]
  IC50: 13 nM
MDA-MB-231 [14]
  Activity: Active
HepG2
  IC50: 19 nM
PC-3
  IC50: 21 nM

## COc1cccc2c1C(=O)c1c(O)c3c(c(O)c1C2=O)C[C@@](O)(C(=O)CO)C[C@@H]3O[C@H]1C[C@H](N)[C@H](O)[C@H](C)O1 [DOXORUBICIN]
MDA-MB-231 [15]
  inhibition at 0.01 µM: 59.2%
MDA-MB-231 [16]
  inhibition at 0.005 µM: 4.2%

## CC(=O)O[C@H]1C(=O)[C@@]2(C)[C@H]([C@H](OC(=O)c3ccccc3)[C@]3(O)C[C@H](OC(=O)[C@H](O)[C@@H](NC(=O)c4ccccc4)c4ccccc4)C(C)=C1C3(C)C)[C@]1(OC(C)=O)CO[C@@H]1C[C@@H]2O [PACLITAXEL]
HCT-116 [2]
  IC50: 2 nM
HCT-15
  IC50: 140 nM
HCT-116 [13]
  Ratio IC50: 70
